First the molecules themselves.
B1: tRNA (parent)
chain: GUUCCGUUGGCGUAAUGGUAACGCGUCUCCCUCCUAAGGAGAAGACUGCGGGUUCGAGUCCCGUACGGAACG

The values below come from the RNAGym collection of RNA variant scans (doi:10.1126/science.aae0568).

Fewer inactive variants are shown than the library holds.

The variants in the data set derive from B1. The data set can be described thus: yeast fitness relative to wild type (ratio to wild type); higher = fitter; tRNA-Arg(CCU), competitive growth, 37 C, YPD. The essentials:
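Variants of the tRNA-Arg(CCU) gene were chemically synthesised with a 3% per-site mutation rate across 69 sites and placed at the native genomic locus in Saccharomyces cerevisiae. Six parallel replicates of the pooled strains were competed in YPD at 37°C for 24 hours, and gene amplicons from the start and end populations were read by 100-nucleotide paired-end sequencing. Darwinian fitness relative to wild type was derived from changes in genotype frequencies. Genotypes required ≥ 100 starting reads, and estimates < 0.5 were set to 0.5.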
Take C4U C11G C29U G48A G52A: the yeast fitness was not above 0.5.

For C11G A15G C33G A37G, the yeast fitness was not above 0.5.

Consider U3A G10C A36U A40C, for which the yeast fitness is not above 0.5.

As to U8C C27G A57C A70U, the yeast fitness is not above 0.5.

With G6C A42G C46A, the yeast fitness amounted to 0.695.

Regarding C55A A57C U64C A65U, the yeast fitness was 0.527.

Consider C27U G51A U59A, for which the yeast fitness was 0.568.

G18C C31G A42G: the yeast fitness worked out at 0.505.

Consider C5U C24A C27G C61A C66G, for which the yeast fitness came out at 0.624.

For G18A C30A G58A G68U, the yeast fitness is not above 0.5.

Consider A37G C60G, for which the yeast fitness is not above 0.5.

For the variant A14U C24G G41A G44A U53A C66U G68C, the yeast fitness is not above 0.5.

As for U13C A43G, the yeast fitness amounted to 0.984.

For the variant C33G C34U C55U A65U G68C, the yeast fitness is not above 0.5.

As to C5G C46U G68C, the yeast fitness turned out to be 0.596.

For the variant C5U A21G A37G G39C G44C C46A U54C A65C, the yeast fitness was not above 0.5.

On to C27G C34A C60A, for which the yeast fitness was 0.551.

As for U19A G63A, the yeast fitness stood at 0.952.

As for A14C C60A A70U, the yeast fitness is not above 0.5.

For the variant C30U U32C, the yeast fitness was determined as 0.924.

In the case of U16A C22G A45C, the yeast fitness amounted to 0.607.

Regarding C5U G23A C31U A65G, the yeast fitness is not above 0.5.

With C24G C33U A65U, the yeast fitness was not above 0.5.

For the variant C29G U54G, the yeast fitness worked out at 0.563.

For A14C C27A U28A A45G, the yeast fitness was not above 0.5.

As to U3C C4G G12C G44C A57U, the yeast fitness was not above 0.5.

With A36U A69G, the yeast fitness turned out to be 0.617.

As for A45C G52A, the yeast fitness was determined as 0.731.

Turning to A40U A43C A69U, the yeast fitness came to 0.851.

For the variant A21C G23A C49A, the yeast fitness is not above 0.5.

For C5A U28G A65U, the yeast fitness is not above 0.5.

On to U2A C11G A40U, for which the yeast fitness amounted to 0.544.

On to U7A A21C, for which the yeast fitness is 0.54.

With C11G U16G G38C, the yeast fitness amounted to 0.577.

C22A C27G A65U: the yeast fitness is not above 0.5.

Take U3C C24U C55G: the yeast fitness was not above 0.5.

With C24G C34G G50C C61U, the yeast fitness was not above 0.5.

Consider C4U G18C A45C, for which the yeast fitness was not above 0.5.

In the case of C46U C55A G56C, the yeast fitness worked out at 0.561.

With U3G G18A A69U, the yeast fitness is not above 0.5.

Take G9A A20G C30U G52A G68A: the yeast fitness was not above 0.5.

With U2A A20G C49U, the yeast fitness was found to be 0.605.

As to C27G C49G, the yeast fitness worked out at 0.621.

In the case of A20C U28C A65G, the yeast fitness is 0.661.

U2C U7A U35A G56A: the yeast fitness is not above 0.5.

Take A21U C22U A37G G44A A45C C46A C55U U59G U64C: the yeast fitness is not above 0.5.

U2G A20G C22A A40C C46G G48A C49U: the yeast fitness is not above 0.5.

With C30U A37G, the yeast fitness worked out at 0.656.

Consider G10C U13A A43U C61A A70C, for which the yeast fitness is not above 0.5.

For C46U U54C A70U, the yeast fitness worked out at 0.804.

On to C30U G44A A65U, for which the yeast fitness is not above 0.5.

As to C11A C31G A42U, the yeast fitness is 0.537.

For A15G U54A C62U, the yeast fitness is not above 0.5.

For C24U A42U G52C G63A, the yeast fitness was not above 0.5.

Take G9A C24U G38A G48C: the yeast fitness is not above 0.5.

As for U19C C27A G50C, the yeast fitness turned out to be 0.577.

Regarding G18A C66U, the yeast fitness is 0.736.

For the variant U2A C5G U8A G44A G48A G50C, the yeast fitness was not above 0.5.

With C5U U35A, the yeast fitness is 0.615.

On to G63C G68U, for which the yeast fitness turned out to be 0.568.

For U8G C33A A37U G38C A70C, the yeast fitness was not above 0.5.

Turning to U13A A45C G48A, the yeast fitness was found to be 1.26.

C5A C11G: the yeast fitness came to 0.657.

Turning to C5U A20G C31G U47C G48C, the yeast fitness is not above 0.5.

For the variant C29A A69G, the yeast fitness came out at 0.6.

Turning to A15C A45G U53C, the yeast fitness was not above 0.5.

Turning to U2C A43U G48A C61G A70C, the yeast fitness is not above 0.5.

Turning to U2C C46U C66U, the yeast fitness was 0.779.

In the case of C24G C66G, the yeast fitness was found to be 0.691.

For C34G G39C U53G G56A, the yeast fitness is not above 0.5.

Turning to U16C G68C A69U, the yeast fitness was not above 0.5.

Take A36G C66A: the yeast fitness is 0.683.

Take U2A C4A C22A C55U: the yeast fitness is not above 0.5.

Take G10A C22U G56C A70U: the yeast fitness was not above 0.5.

For C22U U26G U35A A45G G50A, the yeast fitness came to 0.648.

As to C5G A21C A45G, the yeast fitness came to 0.512.

Consider U2G C22G G41C G68A, for which the yeast fitness worked out at 0.573.

For the variant C5U U16C C30A C31U, the yeast fitness was not above 0.5.

As to U2C C62A, the yeast fitness turned out to be 0.677.

As for C24A G39C A70C, the yeast fitness was 0.601.

For A36G C49A, the yeast fitness came to 0.799.

Consider C4A C11G C31A A42G C66A, for which the yeast fitness was not above 0.5.

Take G18C C46U: the yeast fitness was 0.626.

As for C4A U19A, the yeast fitness is 0.854.

Turning to C5G A20G A40G G44A C46G A70C, the yeast fitness is not above 0.5.

As for U19A A43U C46G, the yeast fitness was 0.658.

Regarding G17C C22G U26C U47A C66U, the yeast fitness was not above 0.5.

On to U19A C24U G25C C49U, for which the yeast fitness is not above 0.5.

Turning to U2G G58C, the yeast fitness was determined as 0.755.

C22U A45U: the yeast fitness was 0.909.

With C27A C34U A42C U53G, the yeast fitness is not above 0.5.

As for C11U A14U G18A C31U C46G U47A A65C, the yeast fitness was not above 0.5.

Take A20G G58A A70C: the yeast fitness is 0.836.

In the case of G6A C62U G67C, the yeast fitness is not above 0.5.

With C4U G39C, the yeast fitness came to 0.829.

A36U C60A A70U: the yeast fitness was not above 0.5.

In the case of G41A C49A, the yeast fitness was found to be 0.663.

With C22U C24G A36C A70C, the yeast fitness was not above 0.5.

For the variant C4A C11U A57C, the yeast fitness is not above 0.5.

Turning to A20C C22U A43U A69C, the yeast fitness is not above 0.5.

A20G C24G G44C: the yeast fitness is 0.784.

With U16A A21U C24A, the yeast fitness is not above 0.5.

As to C34G C49G A65G, the yeast fitness is not above 0.5.

As to G23A C27U C60G, the yeast fitness is 0.525.

As to U35C A57C, the yeast fitness turned out to be 0.609.

Turning to A20G G23A G38C, the yeast fitness was determined as 0.656.

For C11U A20C A69C, the yeast fitness stood at 0.627.

As to U3A G9A A15C C27U A57U C62A, the yeast fitness came out at 0.667.

With C27A C33U G52C C62G, the yeast fitness came out at 0.579.

On to A14G C24A G25A C31A, for which the yeast fitness is not above 0.5.

As for U8A A15U C29U G38C, the yeast fitness was not above 0.5.

A43C C66A: the yeast fitness came to 0.699.

Turning to G25U G44C, the yeast fitness was 0.647.

As to C27A G50A, the yeast fitness came out at 0.848.

In the case of C4U G25A A70U, the yeast fitness came out at 0.77.

Regarding A14C U19C A20G G58A, the yeast fitness is not above 0.5.

With A15G C29G C46U, the yeast fitness was 0.52.

Consider A21G G39C C46A, for which the yeast fitness turned out to be 0.881.

In the case of G12C A15C A20U U53A U59G, the yeast fitness is not above 0.5.

Take U13A C30U C34U A42G G63A: the yeast fitness was not above 0.5.

With U28C C55U A57C, the yeast fitness is not above 0.5.

Regarding G44C C49U U59G, the yeast fitness was not above 0.5.

Take C4U A36G G44C A69U: the yeast fitness is 0.635.

Consider G6A C24U C61A, for which the yeast fitness was not above 0.5.

For U8G C33A A37U G38C, the yeast fitness was found to be 0.529.

U3C G25C C34U G56A: the yeast fitness is not above 0.5.

Take U2G A14U A20G C33G G67U A69C: the yeast fitness was not above 0.5.

For C11U A14G C24G C27U G41A A42C, the yeast fitness was not above 0.5.

Regarding A14C C22U C24U A37G, the yeast fitness was not above 0.5.

As for U16A U19C G56A, the yeast fitness was 0.68.

As to G9C C29U, the yeast fitness turned out to be 0.674.

As for U2C G10A C46G G50A, the yeast fitness was not above 0.5.

With C5U A36U G67A, the yeast fitness is not above 0.5.

Regarding U8C U32A U47A G56C, the yeast fitness was found to be 0.944.

Regarding G44C C46A G56C, the yeast fitness was found to be 0.543.

Regarding A37U C49G, the yeast fitness was 0.652.

As to C11A C30G, the yeast fitness was not above 0.5.

For C24U C30G C31A A43G, the yeast fitness is not above 0.5.

Regarding G6C C27A A42C G52A G56A G63C, the yeast fitness was not above 0.5.

For C11G A15G C22A U26A A40U C49U, the yeast fitness was not above 0.5.

G9A A43C A57U: the yeast fitness is not above 0.5.

Regarding U47G G50C, the yeast fitness is not above 0.5.

In the case of C30G C49U G67C, the yeast fitness is not above 0.5.

As for A15U G25A G44C, the yeast fitness worked out at 0.566.

With U7A C34A A42C G58A, the yeast fitness was not above 0.5.

On to A57U C60A, for which the yeast fitness turned out to be 0.54.

As for A20U G41A, the yeast fitness stood at 0.867.

On to U7A U19G U26C C29G, for which the yeast fitness was not above 0.5.

In the case of A21G C27A A37U G50A C66U, the yeast fitness is not above 0.5.

For U8C U19A C24U G38A U54C C66A, the yeast fitness is not above 0.5.

As to C27G G44C A45G U64G, the yeast fitness is not above 0.5.

For the variant G39A G63C, the yeast fitness stood at 0.728.

Turning to A14U A42U A57U A70U, the yeast fitness is not above 0.5.

In the case of C5G C66U, the yeast fitness was determined as 0.74.

Take A37U U53G: the yeast fitness was determined as 0.538.

In the case of G6A U13G A36U C46G C62A, the yeast fitness is not above 0.5.

Take U2A A21U A42G: the yeast fitness was not above 0.5.

C29G C55U G67C: the yeast fitness was not above 0.5.

For U3C G25A, the yeast fitness was determined as 0.968.

In the case of C34U G41C, the yeast fitness was determined as 0.768.

As for C5G G9A C11U A21U C22U A57C C60G, the yeast fitness amounted to 0.535.

Turning to G12C U16A C60G C61U G63A G68A, the yeast fitness is not above 0.5.

With C29A C62A, the yeast fitness stood at 0.581.

For the variant U7A G41C, the yeast fitness was 0.684.

As to C4U C46A, the yeast fitness is 0.841.

Regarding C11A U13A C31G, the yeast fitness was found to be 0.608.

For U28A A65C, the yeast fitness amounted to 0.675.
